In ChEMBL document CHEMBL4196023, “Cyclic peptide inhibitors of lysine-specific demethylase 1 with improved potency identified by alanine scanning mutagenesis” (Eur J Med Chem, 2018):
Calls of active or inactive are those of the source. The rule behind the calls is not given here. Positions of bridges follow the written chain, without caps; N, C: chain ends. Residues, ends and D or L forms follow the SMILES beside them. *: point of attachment. Decanoyl = CCCCCCCCCC(=O)*

Key:
MCF7 = assay: Antiproliferative activity against human MCF7 cells after 72 hrs by MTS assay; format: functional, cell-based; conditions: MCF7, 72 h
Calu-6 [1] = assay: Antiproliferative activity against human Calu6 cells after 72 hrs by MTS assay; format: functional, cell-based; conditions: Calu-6, 72 h
K562 [2] = assay: Antiproliferative activity against human K562 cells after 72 hrs by MTS assay; format: functional, cell-based; conditions: K562, 72 h
Calu-6 [3] = assay: Inhibition of cell proliferation in human Calu6 cells at 50 uM after 72 hrs by MTS assay relative to control; format: functional; conditions: Calu-6, 72 h
K562 [4] = assay: Antiproliferative activity against human K562 cells assessed as cell death at 50 uM after 72 hrs by MTS assay relative to control; format: functional
[5] = biological target: Lysine-specific histone demethylase 1A (Homo sapiens) (UniProt O60341); assay: Inhibition of LSD1 in human K562 cells assessed as increase in H3K4me2 expression at 10 uM after 48 hrs by Western lot analysis relative to control; format: cell-based
[6] = biological target: Lysine-specific histone demethylase 1A (Homo sapiens) (UniProt O60341); assay: Inhibition of LSD1 in human NCI-H526 cells assessed as increase in H3K4me2 marks at promoter of IGFBP2 at 100 uM after 48 hrs by ChIP-qPCr method; format: cell-based
Summary of the method: (§1)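 NCI-H526 small cell lung carcinoma cells treated 48 h at 100 µM alongside an untreated control. Cells formaldehyde cross-linked, nuclei sonicated and chromatin enzymatically digested. IP with H3K4me2 antibody (normal rabbit IgG as negative control) on protein G magnetic beads. Purified DNA quantified by TaqMan qPCR at promoter regions; fold change by comparative CT (Livak). SD from three qPCR wells.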

[7] = biological target: Lysine-specific histone demethylase 1A (Homo sapiens) (UniProt O60341); assay: Inhibition of LSD1 in human NCI-H526 cells assessed as increase in H3K4me2 marks at promoter of FEZ1 at 100 uM after 48 hrs by ChIP-qPCr method; format: cell-based; summary of the method: as §1
[8] = biological target: Lysine-specific histone demethylase 1A (Homo sapiens) (UniProt O60341); assay: Inhibition of LSD1 in human K562 cells assessed as increase in H3K4me2 expression after 48 hrs by Western lot analysis

inhibition [6]	inhibition [7]	inhibition [8]	Compound	IC50 (MCF7)	IC50 (Calu-6 [1])	IC50 (K562 [2])	inhibition at 50 µM (Calu-6 [3])	Activity (K562 [4])	fold change (FC) [5]
–	–	–	N=C(NCCCNCCCCCCCNCCCNC(=N)NC(=N)NCCC(c1ccccc1)c1ccccc1)NC(=N)NCCC(c1ccccc1)c1ccccc1	2.5 to 5.1 µM	1.6 to 6.3 µM	4.3 µM	83%	88%	2 to 17
Active	Active	Dose-dependent effect	CCCCCCCCCC(=O)NCCCC[C@H](NC(=O)[C@H](C)NC(=O)[C@H](CC(C)C)NC(=O)[C@H](CCC(N)=O)NC(=O)[C@H](CCCCN)NC(=O)[C@H](CCCNC(=N)N)NC(=O)[C@@H]1CCCN1C(=O)[C@H](C)NC(=O)[C@H](CCCCN)NC(=O)CNC(=O)CNC(=O)[C@@H](NC(=O)[C@@H]1CCC(=O)NCCCC[C@H](NC(=O)[C@H](CCSC)NC(=O)[C@H](C)NC(=O)[C@H](CCCNC(=N)N)NC(=O)[C@H](C)N)C(=O)N[C@@H]([C@@H](C)O)C(=O)N[C@@H](C)C(=O)N[C@@H](CCCNC(=N)N)C(=O)N[C@@H](CCCCN)C(=O)N1)[C@@H](C)O)C(N)=O (H-ARAMKTARKETGGKAPRKQLAK(Decanoyl)-NH2; lactam 5-10)	28.1 µM	40.2 µM	95.1 µM	–	–	2 to 17
